Reference: ChEMBL document CHEMBL1148008, “Antimicrobial and cytotoxic activity of agelasine and agelasimine analogs” (Bioorg Med Chem, 2007)

Legend:
[1] = test system: Mycobacterium tuberculosis; test: Antimicrobial activity against Mycobacterium tuberculosis at 6.25 ug/mL after 20 hrs by broth microdilution method; assay type: functional
[2] = test system: Mycobacterium tuberculosis; test: Antimicrobial activity against Mycobacterium tuberculosis after 20 hrs by broth microdilution method; assay type: functional
[3] = test system: Staphylococcus aureus; test: Antibacterial activity against Staphylococcus aureus ATCC 25923 after 20 hrs by broth microdilution method; assay type: functional; conditions: ATCC 25923, 20 h
In short: (§1)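 Strains grown 24 h at 35 °C on tryptone-soya agar. Colonies suspended in saline to 0.5 McFarland, then diluted 1:10 in Mueller-Hinton broth (~10⁷ CFU/mL). Inoculum added to twofold dilutions in broth (final 0.125–32 µg/mL) in triplicate. Incubated aerobically at 35 °C for 20 h. MIC is the lowest concentration giving complete growth inhibition. Repeated at least once; gentamycin/streptomycin served as QC.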

[4] = test system: Escherichia coli; test: Antibacterial activity against Escherichia coli ATCC 25922 after 20 hrs by broth microdilution method; assay type: functional; conditions: ATCC 25922, 20 h; in short: as §1
[5] = test system: Bacteroides fragilis; test: Antibacterial activity against Bacteroides fragilis after 20 hrs by broth microdilution method; assay type: functional
[6] = test system: Bacteroides thetaiotaomicron; test: Antibacterial activity against Bacteroides thetaiotaomicron after 20 hrs by broth microdilution method; assay type: functional
[7] = test system: U-937/GTB; test: Cytotoxicity against U937 GTB cells; assay type: functional, cell-based; conditions: Homo sapiens
In short: (§2)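 Fluorometric microculture cytotoxicity assay (FMCA) read-out; IC50 values reported.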

[8] = Cytotoxicity against RPMI 8226/s cells; assay type: functional, cell-based; conditions: Homo sapiens, RPMI8226/S; in short: as §2
[9] = Cytotoxicity against CEM/s cells; assay type: functional, cell-based; conditions: Homo sapiens; in short: as §2
[10] = test system: ACHN; test: Cytotoxicity against ACHN cells; assay type: functional, cell-based; conditions: Homo sapiens; in short: as §2
[11] = test system: Pichia kudriavzevii; test: Antifungal activity against Candida krusei ATCC 6258; assay type: functional
[12] = test system: Streptococcus pyogenes; test: Antibacterial activity against Streptococcus pyogenes after 20 hrs by broth microdilution method; assay type: functional
[13] = test system: Enterococcus faecalis; test: Antimicrobial activity against Enterococcus faecalis after 20 hrs by broth microdilution method; assay type: functional
[14] = test system: Pseudomonas aeruginosa; test: Antibacterial activity against Pseudomonas aeruginosa after 20 hrs by broth microdilution method; assay type: functional

SMILES | inhibition at 6.25 µg/mL [1] [%] | MIC [2] [µg/mL] | MIC [3] [µg/mL] | MIC [4] [µg/mL] | MIC [5] [µg/mL] | MIC [6] [µg/mL] | IC50 [7] [µM] | IC50 [8] [µM] | IC50 [9] [µM] | IC50 [10] [µM] | MIC [11] [µg/mL] | MIC [12] [µg/mL] | MIC [13] [µg/mL] | MIC [14] [µg/mL]
CO/N=c1\[nH]cnc2c1[n+](C/C=C(\C)CC/C=C(/C)CCC=C(C)C)cn2C | 98 | 3.13 | 6 | 16 | 32 | 16 | 1.4 | 0.736 | 1.23 | 28.7 |  |  |  | 
CC(C)=CCC/C(C)=C/CC/C(C)=C/CC/C(C)=C/C[n+]1cn(C)c2nc[nH]/c(=N\OCc3ccccc3)c21 | 99 | 3.13 | 6 | > 32 | 8 | 16 | 6.79 | 8.24 | 14 | 20.9 | 1 |  |  | 
CO/N=c1\[nH]cnc2c1[n+](C/C=C(\C)CC/C=C(\C)CCC=C(C)C)cn2C | 99 | 3.13 | 8 | 16 | 16 | 16 | 1.32 | 1.24 | 1.16 | 40.4 | 8 |  |  | 
CC(C)=CCC/C(C)=C\CC/C(C)=C/C[n+]1cn(C)c2nc[nH]/c(=N\OCc3ccccc3)c21 | 99 | 3.13 | 8 | 12 | 4 | 4 | 7.55 | 6.76 | 10 | 25.2 |  |  |  | 
CO/N=c1\[nH]cnc2c1[n+](C/C=C(\C)CC/C=C(\C)CC/C=C(\C)CCC=C(C)C)cn2C |  |  | 4 | 16 | 8 | 8 | 1.42 | 1.11 | 1.91 | 7.38 | 2 | 4 | 8 | > 32
